Test results reported in ChEMBL document CHEMBL1132232, “7alpha-Iodo and 7alpha-fluoro steroids as androgen receptor-mediated imaging agents” (J Med Chem, 1999).

How the values were obtained:
[1] = system: Rattus norvegicus; assay: Distribution of tissue Radioactivity following Intravenous injection into castrated male rat liver at 1 hour time; assay type: ADME, organism-based; details: in vivo
Procedure, shortened: (§1)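 Male Sprague–Dawley rats, about 250 g, were castrated and injected the next day via the tail vein with 5.4 μCi (2.4 pmol) of 125I tracer in ethanol/saline (1:4). There were 5–6 rats per group. At 0.5, 1, 2 or 4 h, rats were ether-anesthetized and killed by exsanguination. Tissues were dissected, weighed and counted, giving % injected dose/g and prostate/blood ratios.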

[2] = system: Rattus norvegicus; assay: Distribution of tissue Radioactivity following Intravenous injection into castrated male rat spleen at 1 hour time; assay type: ADME, organism-based; details: in vivo; procedure, shortened: as §1
[3] = system: Rattus norvegicus; assay: Distribution of tissue Radioactivity following Intravenous injection into castrated male rat prostate/blood at 0.5 hours time; assay type: ADME, organism-based; details: in vivo; procedure, shortened: as §1
[4] = system: Rattus norvegicus; assay: Distribution of tissue Radioactivity following Intravenous injection into castrated male rat prostate/blood at 1 hours time; assay type: ADME, organism-based; details: other tissue; procedure, shortened: as §1
[5] = system: Rattus norvegicus; assay: Distribution of tissue Radioactivity following Intravenous injection into castrated male rat muscle at 1 hour time; assay type: ADME, organism-based; details: in vivo; procedure, shortened: as §1
[6] = system: Rattus norvegicus; assay: Distribution of tissue Radioactivity following Intravenous injection into castrated male rat fat at 4 hours time; assay type: ADME, organism-based, Adipose tissue; details: in vivo; procedure, shortened: as §1
[7] = system: Rattus norvegicus; assay: Distribution of tissue Radioactivity following Intravenous injection into castrated male rat blood at 2 hours time; assay type: ADME, organism-based; details: in vivo; procedure, shortened: as §1
[8] = system: Rattus norvegicus; assay: Distribution of tissue Radioactivity following Intravenous injection into castrated male rat prostate/blood at 4 hours time; assay type: ADME, organism-based; details: in vivo; procedure, shortened: as §1
[9] = system: Rattus norvegicus; assay: Distribution of tissue Radioactivity following subcutaneous injection of […] of 5-alpha-DHT 15 min before the administration of the [125I]- tracer castrated male rat muscle at 1 hour time; assay type: ADME, organism-based; details: in vivo, sc
Procedure, shortened: (§2)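 Castrated male Sprague–Dawley rats, about 250 g, received 5α-DHT subcutaneously in propylene glycol/saline (3:2) 15 min before a tail-vein 125I tracer (5.4 μCi, 2.4 pmol, in ethanol/saline 1:4). There were 5–6 rats per group. At 1 h, rats were ether-anesthetized and exsanguinated. Tissues were weighed and counted as % injected dose/g, plus the prostate/blood ratio.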

[10] = system: Rattus norvegicus; assay: Distribution of tissue Radioactivity following Intravenous injection into castrated male rat thyroid at 2 hours time; assay type: ADME, organism-based, Thyroid gland; details: in vivo; procedure, shortened: as §1
[11] = system: Rattus norvegicus; assay: Distribution of tissue Radioactivity following subcutaneous injection of […] of 5-alpha-DHT 15 min before the administration of the [125I]- tracer castrated male rat prostate/blood at 1 hour time; assay type: ADME, organism-based; details: in vivo, sc; procedure, shortened: as §2
[12] = system: Rattus norvegicus; assay: Distribution of tissue Radioactivity following Intravenous injection into castrated male rat liver at 4 hours time; assay type: ADME, organism-based; details: in vivo; procedure, shortened: as §1
[13] = system: Rattus norvegicus; assay: Distribution of tissue Radioactivity following Intravenous injection into castrated male rat blood at 1 hour time; assay type: ADME, organism-based; details: in vivo; procedure, shortened: as §1
[14] = system: Rattus norvegicus; assay: Distribution of tissue Radioactivity following Intravenous injection into castrated male rat blood at 4 hours time; assay type: ADME, organism-based; details: in vivo; procedure, shortened: as §1
[15] = system: Rattus norvegicus; assay: Distribution of tissue Radioactivity following Intravenous injection into castrated male rat blood at 0.5 hours time; assay type: ADME, organism-based; details: in vivo; procedure, shortened: as §1
[16] = system: Rattus norvegicus; assay: Distribution of tissue radioactivity following subcutaneous injection of […] of 5-alpha-DHT 15 min before the administration of the [125I] tracer castrated male rat prostate 1 hour time; assay type: ADME, organism-based, Prostate gland; details: in vivo, sc
[17] = system: Rattus norvegicus; assay: Distribution of tissue Radioactivity following Intravenous injection into castrated male rat spleen at 2 hours time; assay type: ADME, organism-based; details: in vivo; procedure, shortened: as §1
[18] = system: Rattus norvegicus; assay: Distribution of tissue Radioactivity following Intravenous injection into castrated male rat lung at 4 hours time; assay type: ADME, organism-based; details: in vivo; procedure, shortened: as §1
[19] = system: Rattus norvegicus; assay: Distribution of tissue Radioactivity following subcutaneous injection of […] of 5-alpha-DHT 15 min before the administration of the [125I]- tracer castrated male rat liver at 1 hour time; assay type: ADME, organism-based; details: in vivo, sc; procedure, shortened: as §2
[20] = system: Rattus norvegicus; assay: Distribution of tissue Radioactivity following Intravenous injection into castrated male rat muscle at 4 hours time; assay type: ADME, organism-based; details: in vivo; procedure, shortened: as §1
[21] = system: Rattus norvegicus; assay: Distribution of tissue Radioactivity following subcutaneous injection of […] of 5-alpha-DHT 15 min before the administration of the [125I]- tracer castrated male rat lung at 1 hour time; assay type: ADME, organism-based; details: in vivo, sc; procedure, shortened: as §2
[22] = system: Rattus norvegicus; assay: Distribution of tissue Radioactivity following Intravenous injection into castrated male rat prostate at 1 hours time; assay type: ADME, organism-based, Prostate gland; details: in vivo; procedure, shortened: as §1
[23] = system: Rattus norvegicus; assay: Distribution of tissue Radioactivity following subcutaneous injection of […] of 5-alpha-DHT 15 min before the administration of the [125I]- tracer castrated male rat spleen at 1 hour time; assay type: ADME, organism-based; details: in vivo, sc; procedure, shortened: as §2
[24] = system: Rattus norvegicus; assay: Distribution of tissue Radioactivity following Intravenous injection into castrated male rat spleen at 0.5 hours time; assay type: ADME, organism-based; details: in vivo; procedure, shortened: as §1
[25] = system: Rattus norvegicus; assay: Distribution of tissue Radioactivity following Intravenous injection into castrated male rat fat at 1 hour time; assay type: ADME, organism-based, Adipose tissue; details: in vivo; procedure, shortened: as §1
[26] = system: Rattus norvegicus; assay: Distribution of tissue Radioactivity following Intravenous injection into castrated male rat muscle at 2 hours time; assay type: ADME, organism-based; details: in vivo; procedure, shortened: as §1

Q: For `C[C@]12CCC(=O)CC1C[C@@H](I)[C@@H]1[C@@H]2CC[C@@]2(C)[C@H]1CC[C@]2(C)O` (stereo partly specified), which Biodistribution [1] is on record?
A: 0.29%

Q: And the Biodistribution [2]?
A: 0.16%

Q: And the Dose/g [3]?
A: 0.7%

Q: What about the Biodistribution [4] of the same molecule?
A: 1.17%

Q: And the Dose/g [5]?
A: 0.07%

Q: What about the Biodistribution [6] of the same molecule?
A: 0.17%

Q: And the Biodistribution [7]?
A: 0.31%

Q: What about the Dose/g [8] of the same molecule?
A: 1.19%

Q: What about the Biodistribution [9] of the same molecule?
A: 0.08%

Q: And the Dose/g [10]?
A: 3.55%

Q: And the Dose/g [11]?
A: 0.66%

Q: What about the Dose/g [12] of the same molecule?
A: 0.24%

Q: What about the Biodistribution [13] of the same molecule?
A: 0.33%

Q: And the Dose/g [14]?
A: 0.37%

Q: And the Dose/g [15]?
A: 0.3%

Q: And the Biodistribution [16]?
A: 0.23%

Q: What about the Biodistribution [17] of the same molecule?
A: 0.15%

Q: What about the Dose/g [18] of the same molecule?
A: 0.28%

Q: And the Dose/g [19]?
A: 0.36%

Q: And the Biodistribution [20]?
A: 0.07%

Q: What about the Dose/g [21] of the same molecule?
A: 0.28%

Q: And the Dose/g [22]?
A: 0.39%

Q: And the Dose/g [23]?
A: 0.18%

Q: And the Dose/g [24]?
A: 0.13%

Q: And the Dose/g [25]?
A: 0.25%

Q: And the Dose/g [26]?
A: 0.07%
